How the values were obtained:
Assay type in all cases: in vivo, human
[1] = Free serum insulin aspart pharmacokinetics after single subcutaneous dosing; settings: single s.c. 0.2 U/kg
Method in brief: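 Same crossover dosing (0.2 U/kg s.c., fasted). Blood sampled before dosing, every 2 min to 20 min, every 5 min to 80 min, every 10 min to 2 h, every 15 min to 3 h, then 3.5–12 h. Free (PEG-precipitated) serum insulin aspart measured by validated specific ELISA, LLOQ 10 pmol/L. Pre-LLOQ concentrations imputed by compartmental modelling for initial AUC portion.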

[2] = test system: subjects with type 1 diabetes mellitus; test: Euglycaemic glucose clamp; settings: single s.c. 0.2 U/kg
Method in brief: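 Single 0.2 U/kg s.c. dose into the lower abdominal wall in randomised two-visit crossover (3–12 day washout), elderly (≥65 y) and younger (18–35 y) T1DM subjects, morning after overnight fast. Euglycaemic clamp, BG target 5.5 mmol/L, up to 12 h. GIR logged every minute. Partial and total AUCGIR taken from raw profiles. Least square means; age-group ratios with 95% CI.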

[3] = test system: subjects with type 1 diabetes mellitus; test: Safety assessments
Method in brief: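 Monitored from dosing to follow-up 7–21 days after second dose: adverse events, injection-site local tolerability, hypoglycaemic episodes, laboratory safety, physical exam, vital signs, ECG. Hypoglycaemia confirmed if severe (ADA, third-party assistance) or plasma glucose <3.1 mmol/L. Summarised descriptively for subjects receiving at least one dose.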

[4] = elderly (≥65 years) T1DM, least square mean, n = 30
[5] = elderly and younger adults with T1DM, single s.c. 0.2 U/kg

insulin aspart
AUCIAsp,0-t, ratio of elderly/younger adults [95% CI] ([1]; age group ratio, T1DM): 1.32 [1.09–1.59] | C max, ratio of elderly/younger adults [95% CI] ([1]; age group ratio, T1DM): 1.20 [0.96–1.50] | t Early 50% Cmax [1, 4]: 28.0 min | t max [1, 4]: 1.07 h | C max (maximum insulin aspart concentration) ([1]; elderly T1DM, least square mean, n = 30): 0.3676 nM | GIRmax, ratio of elderly/younger adults [95% CI] ([2]; age group ratio, T1DM): 0.78 [0.60–1.01] | AUCGIR,0-t, ratio of elderly/younger adults [95% CI] ([2]; age group ratio, T1DM, primary endpoint for faster aspart): 0.85 [0.67–1.07] | AUCGIR,0-t (total glucose-lowering effect) ([2]; elderly T1DM, clamp up to 12 h, least square mean, n = 22): 1012.5 mg/kg | Injection-site reactions ([3]; during the trial): no injection-site reactions | Adverse events of moderate intensity [3, 5]: eight | Serious adverse events [3, 5]: no serious adverse events | Tolerability [3, 5]: well-tolerated | Confirmed hypoglycaemic episodes ([3]; severe (ADA) or plasma glucose <3.1 mmol/L, during the trial): No confirmed hypoglycaemic episodes

Source: paper PMC5222895 (Drugs & Aging, 2016)
